Test results reported in ChEMBL document CHEMBL5661979, “Pharmacological inhibition of BMK1 suppresses tumor growth through promyelocytic leukemia protein” (Cancer Cell, 2010).

What was measured:
[1] = target: Microtubule-associated serine/threonine-protein kinase 3 (Homo sapiens, UniProt O60307); experiment: Inhibition of MAST3 in human HeLa cells lysate at 2 uM pre incubated for 15 mins followed by ATP acyl phosphate probe addition and measured after 10 mins by LC-MS/MS analysis relative to control; type: subcellular; settings: time 25.0 min
Ephrin type-A receptor 2 = Ephrin type-A receptor 2 (Homo sapiens, UniProt P29317); experiment: Inhibition of EphA2 in human HeLa cells lysate at 10 uM pre incubated for 15 mins followed by ATP acyl phosphate probe addition and measured after 10 mins by LC-MS/MS analysis relative to control; type: subcellular; settings: time 25.0 min
Chain of Ephrin type-A receptor 2 (P29317 whole entry): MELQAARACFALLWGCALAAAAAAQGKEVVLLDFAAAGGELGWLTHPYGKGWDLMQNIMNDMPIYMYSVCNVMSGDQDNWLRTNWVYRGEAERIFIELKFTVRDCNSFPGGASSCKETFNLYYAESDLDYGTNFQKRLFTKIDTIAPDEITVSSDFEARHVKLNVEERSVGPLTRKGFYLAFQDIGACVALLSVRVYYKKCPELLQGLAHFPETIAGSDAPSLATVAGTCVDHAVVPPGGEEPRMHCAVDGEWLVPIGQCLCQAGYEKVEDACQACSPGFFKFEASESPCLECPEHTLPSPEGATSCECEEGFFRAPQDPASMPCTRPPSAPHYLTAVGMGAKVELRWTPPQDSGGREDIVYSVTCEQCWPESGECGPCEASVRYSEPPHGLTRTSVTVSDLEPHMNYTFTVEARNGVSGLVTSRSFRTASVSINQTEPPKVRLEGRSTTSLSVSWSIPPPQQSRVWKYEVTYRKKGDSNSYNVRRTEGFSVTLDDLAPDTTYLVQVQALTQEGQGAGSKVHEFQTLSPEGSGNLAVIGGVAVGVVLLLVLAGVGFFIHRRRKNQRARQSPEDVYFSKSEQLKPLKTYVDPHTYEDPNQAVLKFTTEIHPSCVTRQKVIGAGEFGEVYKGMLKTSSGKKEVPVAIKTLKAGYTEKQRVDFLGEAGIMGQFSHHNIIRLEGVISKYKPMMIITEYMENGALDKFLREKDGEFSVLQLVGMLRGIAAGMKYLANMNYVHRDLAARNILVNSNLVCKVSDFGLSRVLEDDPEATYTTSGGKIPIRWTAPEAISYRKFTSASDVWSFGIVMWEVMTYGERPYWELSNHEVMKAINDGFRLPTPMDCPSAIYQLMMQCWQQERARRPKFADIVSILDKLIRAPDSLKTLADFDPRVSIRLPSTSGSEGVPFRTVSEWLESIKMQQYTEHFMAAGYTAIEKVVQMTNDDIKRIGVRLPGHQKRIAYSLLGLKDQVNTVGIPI

[2] = target: T1, Serine/threonine-protein kinase 24 (Homo sapiens, UniProt Q9Y6E0); experiment: Inhibition of MST3 in human HeLa cells lysate at 2 uM pre incubated for 15 mins followed by ADP acyl phosphate probe addition and measured after 10 mins by LC-MS/MS analysis relative to control; type: subcellular; settings: time 25.0 min
T1 sequence (Q9Y6E0 whole entry, looked up): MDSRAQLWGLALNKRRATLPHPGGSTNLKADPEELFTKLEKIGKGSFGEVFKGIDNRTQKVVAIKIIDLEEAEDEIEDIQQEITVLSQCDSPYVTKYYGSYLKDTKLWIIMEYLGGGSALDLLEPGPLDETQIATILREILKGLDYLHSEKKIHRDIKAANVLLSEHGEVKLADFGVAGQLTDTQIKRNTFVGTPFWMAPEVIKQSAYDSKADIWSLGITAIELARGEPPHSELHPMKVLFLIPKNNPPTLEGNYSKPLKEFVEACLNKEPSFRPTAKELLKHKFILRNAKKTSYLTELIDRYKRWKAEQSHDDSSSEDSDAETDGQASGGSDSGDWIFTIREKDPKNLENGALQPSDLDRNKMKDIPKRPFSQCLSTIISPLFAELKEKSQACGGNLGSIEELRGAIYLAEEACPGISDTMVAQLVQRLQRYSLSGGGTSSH

[3] = target: Protein kinase C iota type (Homo sapiens, UniProt P41743); experiment: Inhibition of PKCiota in human HeLa cells lysate pre incubated for 15 mins followed by ADP acyl phosphate probe addition and measured after 10 mins by LC-MS/MS analysis; type: subcellular
Chain of Protein kinase C iota type (P41743 whole entry): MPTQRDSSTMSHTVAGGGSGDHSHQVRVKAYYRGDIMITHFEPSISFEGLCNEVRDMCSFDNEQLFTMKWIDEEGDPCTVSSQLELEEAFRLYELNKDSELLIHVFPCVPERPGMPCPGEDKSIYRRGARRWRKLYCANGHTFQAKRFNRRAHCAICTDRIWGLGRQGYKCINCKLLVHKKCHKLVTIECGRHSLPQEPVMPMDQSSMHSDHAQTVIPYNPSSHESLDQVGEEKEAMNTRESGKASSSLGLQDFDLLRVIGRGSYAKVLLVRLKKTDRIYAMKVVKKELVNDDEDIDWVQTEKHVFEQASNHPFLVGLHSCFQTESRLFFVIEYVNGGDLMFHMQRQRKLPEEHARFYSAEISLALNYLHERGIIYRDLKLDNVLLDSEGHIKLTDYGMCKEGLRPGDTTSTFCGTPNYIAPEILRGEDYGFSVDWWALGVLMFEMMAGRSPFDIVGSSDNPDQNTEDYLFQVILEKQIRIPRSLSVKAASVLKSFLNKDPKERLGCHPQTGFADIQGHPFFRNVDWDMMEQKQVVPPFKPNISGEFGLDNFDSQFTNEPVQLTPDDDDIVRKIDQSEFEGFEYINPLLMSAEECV

[4] = target: Serine/threonine-protein kinase SMG1 (Homo sapiens, UniProt Q96Q15); experiment: Inhibition of SMG1 in human HeLa cells lysate at 2 uM pre incubated for 15 mins followed by ATP acyl phosphate probe addition and measured after 10 mins by LC-MS/MS analysis relative to control; type: subcellular; settings: time 25.0 min
[5] = target: Serine/threonine-protein kinase 38-like (Homo sapiens, UniProt Q9Y2H1); experiment: Inhibition of NDR2 in human HeLa cells lysate pre incubated for 15 mins followed by ADP acyl phosphate probe addition and measured after 10 mins by LC-MS/MS analysis; type: subcellular
Chain of Serine/threonine-protein kinase 38-like (Q9Y2H1 whole entry): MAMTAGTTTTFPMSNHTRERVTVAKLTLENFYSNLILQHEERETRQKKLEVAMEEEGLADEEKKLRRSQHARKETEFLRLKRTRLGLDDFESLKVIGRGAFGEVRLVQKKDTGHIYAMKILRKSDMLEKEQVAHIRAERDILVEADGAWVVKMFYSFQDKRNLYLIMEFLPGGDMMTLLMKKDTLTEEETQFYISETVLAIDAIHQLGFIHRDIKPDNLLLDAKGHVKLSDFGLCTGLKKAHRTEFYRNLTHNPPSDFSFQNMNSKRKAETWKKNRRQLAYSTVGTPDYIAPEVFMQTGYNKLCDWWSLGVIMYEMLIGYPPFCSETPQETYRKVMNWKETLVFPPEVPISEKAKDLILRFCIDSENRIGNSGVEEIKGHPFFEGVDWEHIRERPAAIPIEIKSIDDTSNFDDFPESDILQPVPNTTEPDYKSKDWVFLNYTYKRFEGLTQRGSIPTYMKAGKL

[6] = Inhibition of MSK1/2 domain 1 in human HeLa cells lysate at 50 uM pre incubated for 15 mins followed by ATP acyl phosphate probe addition and measured after 10 mins by LC-MS/MS analysis relative to control; settings: 25 min, condition cancer
[7] = target: T1, Serine/threonine-protein kinase 24; experiment: Inhibition of MST3 in human HeLa cells lysate at 50 uM pre incubated for 15 mins followed by ADP acyl phosphate probe addition and measured after 10 mins by LC-MS/MS analysis relative to control; type: subcellular; settings: time 25.0 min
[8] = target: Calcium/calmodulin-dependent protein kinase type II subunit gamma (Homo sapiens, UniProt Q13555); experiment: Inhibition of CAMK2g in human HeLa cells lysate at 10 uM pre incubated for 15 mins followed by ADP acyl phosphate probe addition and measured after 10 mins by LC-MS/MS analysis relative to control; type: subcellular; settings: time 25.0 min
Chain of Calcium/calmodulin-dependent protein kinase type II subunit gamma (Q13555 whole entry, the tested form may be a part): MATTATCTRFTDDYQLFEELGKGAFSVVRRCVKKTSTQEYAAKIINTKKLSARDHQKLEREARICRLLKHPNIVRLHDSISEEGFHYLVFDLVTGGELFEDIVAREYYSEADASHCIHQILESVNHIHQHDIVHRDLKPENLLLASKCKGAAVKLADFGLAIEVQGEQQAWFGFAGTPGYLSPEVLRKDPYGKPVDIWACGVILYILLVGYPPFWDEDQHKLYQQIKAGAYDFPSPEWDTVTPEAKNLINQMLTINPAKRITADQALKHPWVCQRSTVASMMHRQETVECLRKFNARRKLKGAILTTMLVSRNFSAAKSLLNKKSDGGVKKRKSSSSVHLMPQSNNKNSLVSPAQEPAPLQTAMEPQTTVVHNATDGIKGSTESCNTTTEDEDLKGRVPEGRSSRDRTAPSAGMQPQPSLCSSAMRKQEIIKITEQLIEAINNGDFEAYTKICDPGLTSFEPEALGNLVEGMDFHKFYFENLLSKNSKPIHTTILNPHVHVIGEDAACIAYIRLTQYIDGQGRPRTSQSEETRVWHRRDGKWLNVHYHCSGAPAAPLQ
How it was run: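 KiNativ-type profiling in HeLa lysate (5 mg/mL total protein). Lysate preincubated 15 min with inhibitor at 50, 10, 2, 0.8 or 0 μM, then ATP or ADP acylphosphate probe added (5 μM final) for 10 min. Reaction stopped with urea and analysed by targeted MS, using up to four fragment ions per kinase peptide-probe conjugate. % inhibition calculated against untreated lysate. Duplicate reactions.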

[9] = target: Mitogen-activated protein kinase 4 (Homo sapiens, UniProt P31152); experiment: Inhibition of ERK4 in human HeLa cells lysate pre incubated for 15 mins followed by ATP acyl phosphate probe addition and measured after 10 mins by LC-MS/MS analysis; type: subcellular
Chain of Mitogen-activated protein kinase 4 (P31152 whole entry): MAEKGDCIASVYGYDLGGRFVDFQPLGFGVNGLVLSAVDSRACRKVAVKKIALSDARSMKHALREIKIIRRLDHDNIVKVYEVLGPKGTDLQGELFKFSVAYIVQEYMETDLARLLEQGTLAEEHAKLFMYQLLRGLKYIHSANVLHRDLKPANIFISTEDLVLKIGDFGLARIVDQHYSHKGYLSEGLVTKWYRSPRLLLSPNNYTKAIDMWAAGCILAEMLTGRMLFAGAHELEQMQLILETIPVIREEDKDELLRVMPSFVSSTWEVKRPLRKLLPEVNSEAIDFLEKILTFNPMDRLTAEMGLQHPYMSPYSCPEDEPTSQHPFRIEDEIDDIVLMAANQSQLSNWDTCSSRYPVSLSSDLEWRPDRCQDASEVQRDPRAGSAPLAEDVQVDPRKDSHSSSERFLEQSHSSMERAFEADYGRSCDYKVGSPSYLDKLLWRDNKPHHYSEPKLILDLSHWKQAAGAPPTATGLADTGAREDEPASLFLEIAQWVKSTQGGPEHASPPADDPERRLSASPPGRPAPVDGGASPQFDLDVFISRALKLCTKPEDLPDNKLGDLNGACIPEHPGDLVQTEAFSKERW

[10] = target: T2, Interleukin-1 receptor-associated kinase 4 (Homo sapiens) (UniProt Q9NWZ3); experiment: Inhibition of IRAK4 in human HeLa cells lysate at 2 uM pre incubated for 15 mins followed by ATP acyl phosphate probe addition and measured after 10 mins by LC-MS/MS analysis relative to control; type: subcellular; settings: time 25.0 min
T2 sequence (whole entry): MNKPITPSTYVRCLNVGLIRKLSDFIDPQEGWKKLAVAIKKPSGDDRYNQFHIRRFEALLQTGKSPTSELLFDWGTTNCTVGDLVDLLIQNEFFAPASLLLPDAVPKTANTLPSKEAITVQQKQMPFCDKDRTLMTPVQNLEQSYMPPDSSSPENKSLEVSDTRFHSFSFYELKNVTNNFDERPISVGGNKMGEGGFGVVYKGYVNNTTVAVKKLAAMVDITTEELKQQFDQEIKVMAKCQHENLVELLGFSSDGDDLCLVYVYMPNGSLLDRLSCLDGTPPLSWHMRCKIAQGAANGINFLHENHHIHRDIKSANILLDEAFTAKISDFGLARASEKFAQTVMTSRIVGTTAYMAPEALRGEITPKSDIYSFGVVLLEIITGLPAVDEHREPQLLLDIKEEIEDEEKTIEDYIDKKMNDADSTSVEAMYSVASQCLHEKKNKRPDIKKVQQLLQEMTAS

[11] = Inhibition of MST4/YSK1 in human HeLa cells lysate at 50 uM pre incubated for 15 mins followed by ADP acyl phosphate probe addition and measured after 10 mins by LC-MS/MS analysis relative to control; settings: 25 min, condition cancer
[12] = Inhibition of MAP3K2/MAP3K3 in human HeLa cells lysate pre incubated for 15 mins followed by ATP acyl phosphate probe addition and measured after 10 mins by LC-MS/MS analysis; type: subcellular
[13] = target: Serine/threonine-protein kinase/endoribonuclease IRE1 (Homo sapiens, UniProt O75460); experiment: Inhibition of IRE1 in human HeLa cells lysate pre incubated for 15 mins followed by ADP acyl phosphate probe addition and measured after 10 mins by LC-MS/MS analysis; type: subcellular
Chain of Serine/threonine-protein kinase/endoribonuclease IRE1 (O75460 whole entry): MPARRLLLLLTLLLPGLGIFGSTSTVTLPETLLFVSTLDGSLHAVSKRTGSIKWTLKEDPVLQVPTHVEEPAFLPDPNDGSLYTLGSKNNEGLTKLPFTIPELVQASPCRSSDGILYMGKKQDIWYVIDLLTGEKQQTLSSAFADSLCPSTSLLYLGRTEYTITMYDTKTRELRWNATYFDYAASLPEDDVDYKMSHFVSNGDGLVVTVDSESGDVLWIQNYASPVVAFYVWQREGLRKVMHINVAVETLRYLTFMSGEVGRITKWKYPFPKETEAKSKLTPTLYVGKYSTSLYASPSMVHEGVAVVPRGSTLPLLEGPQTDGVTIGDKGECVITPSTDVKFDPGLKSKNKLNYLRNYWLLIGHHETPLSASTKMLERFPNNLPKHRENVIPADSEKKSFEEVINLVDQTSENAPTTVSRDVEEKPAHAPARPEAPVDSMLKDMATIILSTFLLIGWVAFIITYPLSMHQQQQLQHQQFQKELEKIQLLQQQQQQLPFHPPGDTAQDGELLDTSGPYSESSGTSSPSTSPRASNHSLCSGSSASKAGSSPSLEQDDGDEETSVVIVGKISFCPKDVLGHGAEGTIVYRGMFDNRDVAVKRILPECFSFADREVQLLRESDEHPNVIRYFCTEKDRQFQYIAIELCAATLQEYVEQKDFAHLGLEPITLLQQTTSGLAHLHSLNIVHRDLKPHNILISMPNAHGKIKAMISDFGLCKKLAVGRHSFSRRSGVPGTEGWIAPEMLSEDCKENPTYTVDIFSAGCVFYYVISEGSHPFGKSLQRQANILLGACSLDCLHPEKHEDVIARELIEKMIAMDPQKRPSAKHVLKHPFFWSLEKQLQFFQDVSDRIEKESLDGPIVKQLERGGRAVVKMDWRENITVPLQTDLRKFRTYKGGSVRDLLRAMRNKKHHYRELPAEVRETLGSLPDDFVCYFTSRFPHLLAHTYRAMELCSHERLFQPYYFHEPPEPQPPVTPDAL

[14] = target: Acylglycerol kinase, mitochondrial (Homo sapiens, UniProt Q53H12); experiment: Inhibition of AGK in human HeLa cells lysate pre incubated for 15 mins followed by ATP acyl phosphate probe addition and measured after 10 mins by LC-MS/MS analysis; type: subcellular
Chain of Acylglycerol kinase, mitochondrial (Q53H12 whole entry, the tested form may be a part): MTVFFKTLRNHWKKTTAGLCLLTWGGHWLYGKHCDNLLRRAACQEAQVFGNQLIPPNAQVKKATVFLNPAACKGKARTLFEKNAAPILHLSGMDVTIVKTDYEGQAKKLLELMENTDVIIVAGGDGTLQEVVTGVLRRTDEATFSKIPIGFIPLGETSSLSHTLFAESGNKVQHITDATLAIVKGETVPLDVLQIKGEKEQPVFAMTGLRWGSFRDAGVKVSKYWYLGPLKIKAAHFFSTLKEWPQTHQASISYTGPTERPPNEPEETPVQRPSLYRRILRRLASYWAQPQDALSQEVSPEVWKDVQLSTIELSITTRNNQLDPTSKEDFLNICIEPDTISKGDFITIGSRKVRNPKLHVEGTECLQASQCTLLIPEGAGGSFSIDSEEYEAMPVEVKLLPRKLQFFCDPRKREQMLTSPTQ
How it was run: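 HeLa cell lysates (5 mg/mL total protein) were preincubated with inhibitor at 0, 0.8, 2, 10 or 50 μM for 15 min. ATP or ADP acylphosphate probe was then added (5 μM final) for 10 min, and reactions were stopped with urea. Up to four fragment ions per kinase probe-peptide were quantified by targeted MS. % inhibition was taken relative to untreated lysate. Run in duplicate.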

[15] = target: T3, Scaffold protein ILK (Homo sapiens) (UniProt Q13418); experiment: Inhibition of ILK in human HeLa cells lysate at 50 uM pre incubated for 15 mins followed by ATP acyl phosphate probe addition and measured after 10 mins by LC-MS/MS analysis relative to control; type: subcellular; settings: time 25.0 min
T3 sequence (whole entry): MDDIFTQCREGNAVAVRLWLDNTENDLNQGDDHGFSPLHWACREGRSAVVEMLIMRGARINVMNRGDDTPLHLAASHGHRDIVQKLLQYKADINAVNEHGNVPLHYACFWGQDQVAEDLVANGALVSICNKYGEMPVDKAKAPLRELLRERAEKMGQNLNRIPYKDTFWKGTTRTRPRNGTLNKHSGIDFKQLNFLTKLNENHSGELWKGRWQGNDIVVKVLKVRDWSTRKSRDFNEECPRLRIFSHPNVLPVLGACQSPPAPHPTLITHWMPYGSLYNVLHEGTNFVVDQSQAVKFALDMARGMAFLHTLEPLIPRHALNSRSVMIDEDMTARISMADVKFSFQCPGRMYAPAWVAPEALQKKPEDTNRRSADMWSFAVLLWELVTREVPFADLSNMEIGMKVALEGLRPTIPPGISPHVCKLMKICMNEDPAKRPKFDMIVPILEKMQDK

CCOc1cc(N2CCC(O)CC2)ccc1Nc1ncc2c(n1)N(C)c1ccccc1C(=O)N2C
inhibition [1]: 2% | inhibition (Ephrin type-A receptor 2): -3.9% | inhibition [2]: 3.2% | IC50 [3]: > 50 µM | inhibition [4]: 1.8% | IC50 [5]: > 50 µM | inhibition at 50 µM [6]: -21.5% | inhibition [7]: -8.5% | inhibition [8]: -2.3% | IC50 [9]: > 50 µM | inhibition [10]: 6.7% | inhibition at 50 µM [11]: -14.3% | IC50 [12]: > 50 µM | IC50 [13]: > 50 µM | IC50 [14]: > 50 µM | inhibition [15]: -6.7%
